Consider 24 compounds from ChEMBL document CHEMBL5365545, “Synthesis and Optimization of 1-Substituted Imidazo[4,5-c]quinoline TLR7 Agonists” (ACS Med Chem Lett, 2023).

Calls of active or inactive are those of the source. The calls are words filed in the database; no cut-off is given here.

The first data set addresses T1, Toll-like receptor 7 (Homo sapiens, UniProt Q9NYK1).
T1 sequence (Q9NYK1 whole entry): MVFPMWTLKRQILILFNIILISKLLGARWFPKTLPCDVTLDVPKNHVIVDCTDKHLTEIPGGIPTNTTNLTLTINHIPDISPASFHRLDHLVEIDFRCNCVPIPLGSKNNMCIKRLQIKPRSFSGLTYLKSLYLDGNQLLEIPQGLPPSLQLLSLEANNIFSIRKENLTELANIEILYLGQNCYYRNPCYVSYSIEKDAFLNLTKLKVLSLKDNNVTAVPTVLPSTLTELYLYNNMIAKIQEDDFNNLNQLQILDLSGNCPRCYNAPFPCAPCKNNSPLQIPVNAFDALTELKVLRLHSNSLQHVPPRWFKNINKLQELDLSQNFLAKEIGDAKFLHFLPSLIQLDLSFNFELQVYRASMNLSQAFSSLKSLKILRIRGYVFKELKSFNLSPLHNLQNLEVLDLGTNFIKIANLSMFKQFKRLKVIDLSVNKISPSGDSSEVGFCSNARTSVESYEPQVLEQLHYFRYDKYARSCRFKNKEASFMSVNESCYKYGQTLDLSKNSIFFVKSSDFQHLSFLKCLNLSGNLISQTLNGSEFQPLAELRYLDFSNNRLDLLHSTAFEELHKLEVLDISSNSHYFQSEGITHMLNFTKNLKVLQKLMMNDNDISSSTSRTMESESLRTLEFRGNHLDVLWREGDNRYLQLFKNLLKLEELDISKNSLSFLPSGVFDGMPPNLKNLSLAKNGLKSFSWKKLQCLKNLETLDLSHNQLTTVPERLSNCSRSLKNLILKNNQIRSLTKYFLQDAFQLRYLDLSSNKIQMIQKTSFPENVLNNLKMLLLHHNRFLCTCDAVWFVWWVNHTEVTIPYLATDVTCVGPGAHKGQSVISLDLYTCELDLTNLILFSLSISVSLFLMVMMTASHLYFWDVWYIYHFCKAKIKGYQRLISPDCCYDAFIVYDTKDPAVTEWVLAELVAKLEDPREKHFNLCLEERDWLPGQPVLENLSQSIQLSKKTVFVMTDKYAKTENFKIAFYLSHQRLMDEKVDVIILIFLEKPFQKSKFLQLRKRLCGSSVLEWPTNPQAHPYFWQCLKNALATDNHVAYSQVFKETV
In words: Agonist activity at TLR7 in human Ramos-blue cells assessed as increase in NFkappaB activation incubated for 72 hrs by quanti-blue/SEAP reporter gene based assay. It counts as cell-based.
Conditions: not given
One may read the EC50 as the concentration at which the effect is half-maximal. On to `CCCCc1nc2c(N)nc3ccccc3c2n1Cc1ccc(N)cc1`, for which the EC50 worked out at 0.069 µM.

Regarding `CCCCc1nc2c(N)nc3ccccc3c2n1Cc1ccc(OC)cc1`, the EC50 came out at 0.232 µM.

Tested on in the next data set: not listed separately
In words: Apparent permeability of the compound at 200 uM incubated for 5 hrs by PAMPA assay. It counts as ADME.
Conditions: not given
In a few lines: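 PAMPA using an artificial lipid/oil/lipid trilayer membrane separating donor and acceptor wells. Compound was quantified by absorbance at 280 nm, or at 320 nm for some compounds. Runs were in triplicate, and the reported values are averages of three experiments.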
(In general: PAMPA measures passive passage across an artificial lipid membrane.)
What is called Papp is a coefficient for how fast a substance crosses the barrier. `CCCCc1nc2c(N)nc3ccccc3c2n1Cc1ccc(NC(=O)CCN)cc1`: the apparent permeability (Papp) at 5 h, 200 µM is 0.131 ×10⁻⁶ cm/s.

Regarding `CCCCC(=O)Nc1ccc(Cn2c(CCCC)nc3c(N)nc4ccccc4c32)cc1`, the Papp at 5 h, 200 µM is 1.59 ×10⁻⁶ cm/s.

For `CCCCc1nc2c(N)nc3ccccc3c2n1Cc1ccc(NC(=O)CN)cc1`, the Papp at 5 h, 200 µM is 0.834 ×10⁻⁶ cm/s.

For the compound `CCCCc1nc2c(N)nc3ccccc3c2n1Cc1cccc(O)c1`, the apparent permeability coefficient (Papp) at 5 h, 200 µM came to 0.98 ×10⁻⁶ cm/s.

On to `CCCCc1nc2c(N)nc3ccccc3c2n1Cc1ccc(NC(=O)CNC(=O)OC(C)(C)C)cc1`, for which the Papp at 5 h, 200 µM came to 4.48 ×10⁻⁶ cm/s.

`CCCCOC(=O)Cc1ccc(Cn2c(CCCC)nc3c(N)nc4ccccc4c32)cc1`: the Papp at 5 h, 200 µM stood at 14.2 ×10⁻⁶ cm/s.

For the compound `CCCCc1nc2c(N)nc3ccccc3c2n1Cc1cccc(OC)c1`, the Papp at 5 h, 200 µM is 2.5 ×10⁻⁶ cm/s.

`CCCCc1nc2c(N)nc3ccccc3c2n1Cc1ccc(N)cc1`: the Papp at 5 h, 200 µM stood at 8.51 ×10⁻⁶ cm/s.

As for `CCCCc1nc2c(N)nc3ccccc3c2n1Cc1ccc(NC(=O)OCC)cc1`, the Papp at 5 h, 200 µM stood at 8.78 ×10⁻⁶ cm/s.

As to `CCCCc1nc2c(N)nc3ccccc3c2n1Cc1ccc(NC(C)=O)cc1`, the apparent permeability coefficient (Papp) at 5 h, 200 µM is 3.45 ×10⁻⁶ cm/s.

For `CCCCc1nc2c(N)nc3ccccc3c2n1Cc1ccc(NC(=O)CCCN)cc1`, the Papp at 5 h, 200 µM came out at 0.159 ×10⁻⁶ cm/s.

For the compound `CCCCc1nc2c(N)nc3ccccc3c2n1Cc1cccc(N)c1`, the apparent permeability coefficient (Papp) at 5 h, 200 µM came out at 5.26 ×10⁻⁶ cm/s.

As for `CCOCc1nc2c(N)nc3ccccc3c2n1CC(C)(C)O` [RESIQUIMOD], the Papp at 5 h, 200 µM was found to be 5.3 ×10⁻⁶ cm/s.

With `CCCCc1nc2c(N)nc3ccccc3c2n1Cc1ccc(NC(=O)CCCCN)cc1`, the Papp at 5 h, 200 µM is 0.838 ×10⁻⁶ cm/s.

Regarding `CCCCc1nc2c(N)nc3ccccc3c2n1Cc1ccc(O)cc1`, the Papp at 5 h, 200 µM is 3.06 ×10⁻⁶ cm/s.

Regarding `CCCCc1nc2c(N)nc3ccccc3c2n1Cc1ccc(NC(=O)CCCCCNC(=O)OC(C)(C)C)cc1`, the Papp at 5 h, 200 µM turned out to be 1.91 ×10⁻⁶ cm/s.

On to `CCCCc1nc2c(N)nc3ccccc3c2n1Cc1ccc(NC(=O)OC(C)C)cc1`, for which the Papp at 5 h, 200 µM is 5.12 ×10⁻⁶ cm/s.

With `CCCCc1nc2c(N)nc3ccccc3c2n1Cc1ccc(NC(=O)CCCNC(=O)OC(C)(C)C)cc1`, the Papp at 5 h, 200 µM worked out at 1.33 ×10⁻⁶ cm/s.

Take `CCCCc1nc2c(N)nc3ccccc3c2n1Cc1cccc(NC(=O)OC(C)(C)C)c1`: the Papp at 5 h, 200 µM is 1.24 ×10⁻⁶ cm/s.

Take `CCCCc1nc2c(N)nc3ccccc3c2n1Cc1ccc(NC(=O)CCCCCN)cc1`: the apparent permeability (Papp) at 5 h, 200 µM stood at 0.436 ×10⁻⁶ cm/s.

Consider `CCCCc1nc2c(N)nc3ccccc3c2n1Cc1ccc(OC)cc1`, for which the Papp at 5 h, 200 µM came out at 4.01 ×10⁻⁶ cm/s.

Turning to `CCCCc1nc2c(N)nc3ccccc3c2n1Cc1ccc(NC(=O)CCCCNC(=O)OC(C)(C)C)cc1`, the Papp at 5 h, 200 µM is 1.95 ×10⁻⁶ cm/s.

Regarding `CCCCc1nc2c(N)nc3ccccc3c2n1Cc1ccc(NC(=O)CCNC(=O)OC(C)(C)C)cc1`, the apparent permeability (Papp) at 5 h, 200 µM came out at 0.434 ×10⁻⁶ cm/s.

The target of a further data set is T2, Toll-like receptor 8 (Homo sapiens) (UniProt Q9NR97).
T2 sequence (whole entry): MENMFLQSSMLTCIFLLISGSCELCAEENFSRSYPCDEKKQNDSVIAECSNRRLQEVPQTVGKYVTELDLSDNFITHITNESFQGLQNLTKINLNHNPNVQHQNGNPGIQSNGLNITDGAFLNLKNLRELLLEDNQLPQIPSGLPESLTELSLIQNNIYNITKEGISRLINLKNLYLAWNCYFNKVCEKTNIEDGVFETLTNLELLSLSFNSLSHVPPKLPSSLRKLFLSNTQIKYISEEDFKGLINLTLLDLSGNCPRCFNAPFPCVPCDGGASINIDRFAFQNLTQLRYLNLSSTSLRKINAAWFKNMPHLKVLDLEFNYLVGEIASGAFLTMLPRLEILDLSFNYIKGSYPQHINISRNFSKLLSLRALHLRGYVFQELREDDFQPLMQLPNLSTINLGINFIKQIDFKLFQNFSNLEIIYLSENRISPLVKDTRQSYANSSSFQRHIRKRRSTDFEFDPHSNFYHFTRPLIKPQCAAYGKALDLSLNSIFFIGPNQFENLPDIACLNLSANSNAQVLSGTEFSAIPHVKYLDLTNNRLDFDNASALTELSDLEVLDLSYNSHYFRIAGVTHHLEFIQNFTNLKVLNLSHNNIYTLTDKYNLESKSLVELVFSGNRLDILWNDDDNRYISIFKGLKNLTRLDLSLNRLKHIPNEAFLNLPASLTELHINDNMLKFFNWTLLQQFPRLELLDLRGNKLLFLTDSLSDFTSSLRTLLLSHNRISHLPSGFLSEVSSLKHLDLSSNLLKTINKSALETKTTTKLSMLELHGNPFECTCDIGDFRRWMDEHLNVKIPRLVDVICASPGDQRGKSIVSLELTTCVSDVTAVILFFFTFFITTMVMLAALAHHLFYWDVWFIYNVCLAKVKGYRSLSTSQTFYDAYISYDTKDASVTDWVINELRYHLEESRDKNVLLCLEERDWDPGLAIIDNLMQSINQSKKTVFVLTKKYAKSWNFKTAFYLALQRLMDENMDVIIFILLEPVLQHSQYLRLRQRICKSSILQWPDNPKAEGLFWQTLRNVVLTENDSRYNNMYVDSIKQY
In words: Agonist activity at TLR8 in GM-CSF induced human MDM cells assessed as increase in TNFalpha release at 80 to 2000 nM measured after 6 hrs. Type of data set: cell-based. The following applies: filed as agonist, dose 80-2000 nM.
Take `CCCN(CCC)C(=O)C1=Cc2ccc(-c3ccc(C(=O)N4CCCC4)cc3)cc2N=C(N)C1`: the outcome was Active.

The target of another data set is T2, Toll-like receptor 8 (Homo sapiens). In words: Agonist activity at TLR8 in GM-CSF induced human MDM cells assessed as increase in IL-6 release at 80 to 2000 nM measured after 6 hrs. The following applies: filed as agonist, dose 80-2000 nM. It counts as cell-based.
Take `CCCN(CCC)C(=O)C1=Cc2ccc(-c3ccc(C(=O)N4CCCC4)cc3)cc2N=C(N)C1`: the outcome was Active.
